Measurements as given in ChEMBL document CHEMBL1152519, “Synthesis, structural activity-relationships, and biological evaluation of novel amide-based allosteric binding site antagonists in NR1A/NR2B N-methyl-D-aspartate receptors” (Bioorg Med Chem, 2009).
Activity calls are given as the source filed them. The calls are words filed in the database; no cut-off is given here.

What was measured:
[1] = molecular target: T1, Glutamate NMDA receptor; GRIN1/GRIN2B (Homo sapiens, UniProt Q05586+Q13224); experiment: Antagonist activity at human recombinant NR1/NR2B receptor expressed in frog oocytes assessed as inhibition of glutamate/glycine-induced current at 3 uM by two electrode voltage clamp method; type: functional, cell-based; conditions: Oocyte
[2] = molecular target: Glutamate NMDA receptor; Grin1/Grin2c (Rattus norvegicus, UniProt P35439+Q00961); experiment: Antagonist activity at rat recombinant NR1/NR2C receptor expressed in Xenopus laevis oocytes assessed as inhibition of glutamate/glycine-induced current by two electrode voltage clamp method; type: functional, cell-based, Oocyte
In short: (§1)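 Xenopus oocytes expressing NR1/NR2 (wild type or amino terminal domain deletion mutant) recorded by TEVC at −40 mV, room temperature, pH 7.4–7.6, with EDTA 10 μM. Maximal glutamate/glycine applied alone, then with 5–8 successive compound concentrations. Leak-corrected; responses under 50 nA excluded. IC50 from fitted composite curve. NR1/NR2A oocytes were pre-incubated in 50 μM BAPTA-AM.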

[3] = molecular target: Ionotropic glutamate receptor NMDA 1/2D (Rattus norvegicus, UniProt P35439+Q62645); experiment: Antagonist activity at rat recombinant NR1/NR2D receptor expressed in Xenopus laevis oocytes assessed as inhibition of glutamate/glycine-induced current by two electrode voltage clamp method; type: functional, cell-based, Oocyte; in short: as §1
[4] = molecular target: Glutamate receptor ionotropic, kainate 2 (Rattus norvegicus) (UniProt P42260); experiment: Antagonist activity at rat recombinant GluR6 expressed in Xenopus laevis oocytes assessed as inhibition of concanavalin A/glutamate-induced current at 3 uM by two electrode voltage clamp method; type: functional, cell-based; conditions: Oocyte
In short: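 Oocytes expressing homomeric GluR6 (5–10 ng cRNA) pretreated 5 min with 10 μM concanavalin-A. Currents evoked by 100 μM glutamate at −40 mV, with or without 3 μM compound, and given as percent of control. Mean ± SEM of 4–10 oocytes; paired t-test.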

[5] = molecular target: Glutamate receptor 1 (Rattus norvegicus) (UniProt P19490); experiment: Antagonist activity at rat recombinant GluR1 expressed in Xenopus laevis oocytes assessed as inhibition of glutamate-induced current at 3 uM by two electrode voltage clamp method; type: functional, cell-based; conditions: Oocyte
In short: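 GluR1 homomers expressed from 5–10 ng cRNA in Xenopus oocytes. Clamped at −40 mV. Currents evoked by 100 μM glutamate with 3 μM compound, expressed as % of control without compound. Mean ± SEM, 4–10 oocytes; paired t-test.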

Rattus norvegicus [6] = species on record: Rattus norvegicus; experiment: Inhibition of voltage-gated sodium channel in Sprague-Dawley rat cortical neuron at 3 uM by whole cell patch clamp technique
Rattus norvegicus [7] = species on record: Rattus norvegicus; experiment: Inhibition of voltage-gated potassium channel in Sprague-Dawley rat cortical neuron at 3 uM by whole cell patch clamp technique
[8] = molecular target: T2, Glutamate NMDA receptor; Grin1/Grin2b (Rattus norvegicus) (UniProt P35439+Q00960); experiment: Antagonist activity at rat recombinant NR1/NR2B receptor expressed in Xenopus laevis oocytes assessed as noncompetitive inhibition of glutamate/glycine-induced current at 0.054 uM by two electrode voltage clamp method; type: functional, cell-based; conditions: Oocyte
In short: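 TEVC on rat NR1/NR2B oocytes at −40 mV. Inhibition by 0.054 μM compound measured while glutamate or glycine was raised 10-fold above the control 50 μM glutamate/30 μM glycine. Response given as percent of control; n = 4.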

[9] = molecular target: Glutamate NMDA receptor; Grin1/Grin2b (Rattus norvegicus, UniProt P35439+Q00960); experiment: Antagonist activity at wild type rat NR1/NR2B receptor expressed in Xenopus laevis oocytes assessed as inhibition of glutamate/glycine-induced current by two electrode voltage clamp method; type: functional, cell-based, Oocyte; in short: as §1
MDCK = experiment: Apparent permeability from apical to basolateral side of MDR1-expressing MDCK cells at 5 uM after 2 hrs by LC-MS/MS analysis; type: ADME, cell-based, Canis lupus familiaris; conditions: dog
In short: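 MDR1-MDCK monolayers grown 7–11 days on Transwells. Compound at 5 μM in HBSS pH 7.4 (final DMSO ≤1%) added apically (A–B) or basally (B–A). Incubated 2 h at 37 °C; both compartments quantified by LC–MS/MS against a >4-point calibration. Papp given in ×10−6 cm/s; efflux ratio = B–A/A–B. Duplicates.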

[10] = molecular target: T2, Glutamate NMDA receptor; Grin1/Grin2b (Rattus norvegicus); experiment: Antagonist activity at rat recombinant NR1/NR2B receptor expressed in Xenopus laevis oocytes assessed as inhibition of glutamate/glycine-induced current at 3 uM by two electrode voltage clamp method relative to control; type: functional, cell-based; conditions: Oocyte
In short: (§2)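 Xenopus oocytes injected with NR1-1a (3–5 ng) plus NR2A, 2B, 2C or 2D cRNA (7–10 ng), kept at 15 °C. Voltage clamp at −40 mV. Responses to 50 μM glutamate + 30 μM glycine with 3 μM compound, as % of response without compound. NR2A oocytes pre-loaded with 50 μM BAPTA-AM. Mean ± SEM, 4–10 oocytes; paired t-test.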

[11] = molecular target: Glutamate NMDA receptor; Grin1/Grin2c (Rattus norvegicus) (UniProt P35439+Q00961); experiment: Antagonist activity at rat recombinant NR1/NR2C receptor expressed in Xenopus laevis oocytes assessed as inhibition of glutamate/glycine-induced current at 3 uM by two electrode voltage clamp method relative to control; type: functional, cell-based; conditions: Oocyte; in short: as §2
[12] = molecular target: Ionotropic glutamate receptor NMDA 1/2D (Rattus norvegicus) (UniProt P35439+Q62645); experiment: Antagonist activity at rat recombinant NR1/NR2D receptor expressed in Xenopus laevis oocytes assessed as inhibition of glutamate/glycine-induced current at 3 uM by two electrode voltage clamp method relative to control; type: functional, cell-based; conditions: Oocyte; in short: as §2
[13] = molecular target: T1, Glutamate NMDA receptor; GRIN1/GRIN2B; experiment: Antagonist activity at human recombinant NR1/NR2B receptor expressed in frog oocytes assessed as inhibition of glutamate/glycine-induced current by two electrode voltage clamp method; type: functional, cell-based, Oocyte
In short: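 Human NR1/NR2B cRNA injected into Xenopus oocytes. Two-electrode voltage clamp at −40 mV, 23 °C, 2–7 d after injection. Glutamate/glycine (50–100 μM/30 μM) applied, then with 5–8 compound concentrations. Bath contains 10 μM EDTA; leak-corrected.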

[14] = molecular target: Glutamate receptor ionotropic, NMDA 2B (Rattus norvegicus, UniProt Q00960); experiment: Displacement of [3H]ifenprodil form NR2B receptor in Wistar rat cerebral cortex membrane; type: tissue-based

Sequence of Glutamate receptor ionotropic, kainate 2 (Rattus norvegicus) (P42260 whole entry): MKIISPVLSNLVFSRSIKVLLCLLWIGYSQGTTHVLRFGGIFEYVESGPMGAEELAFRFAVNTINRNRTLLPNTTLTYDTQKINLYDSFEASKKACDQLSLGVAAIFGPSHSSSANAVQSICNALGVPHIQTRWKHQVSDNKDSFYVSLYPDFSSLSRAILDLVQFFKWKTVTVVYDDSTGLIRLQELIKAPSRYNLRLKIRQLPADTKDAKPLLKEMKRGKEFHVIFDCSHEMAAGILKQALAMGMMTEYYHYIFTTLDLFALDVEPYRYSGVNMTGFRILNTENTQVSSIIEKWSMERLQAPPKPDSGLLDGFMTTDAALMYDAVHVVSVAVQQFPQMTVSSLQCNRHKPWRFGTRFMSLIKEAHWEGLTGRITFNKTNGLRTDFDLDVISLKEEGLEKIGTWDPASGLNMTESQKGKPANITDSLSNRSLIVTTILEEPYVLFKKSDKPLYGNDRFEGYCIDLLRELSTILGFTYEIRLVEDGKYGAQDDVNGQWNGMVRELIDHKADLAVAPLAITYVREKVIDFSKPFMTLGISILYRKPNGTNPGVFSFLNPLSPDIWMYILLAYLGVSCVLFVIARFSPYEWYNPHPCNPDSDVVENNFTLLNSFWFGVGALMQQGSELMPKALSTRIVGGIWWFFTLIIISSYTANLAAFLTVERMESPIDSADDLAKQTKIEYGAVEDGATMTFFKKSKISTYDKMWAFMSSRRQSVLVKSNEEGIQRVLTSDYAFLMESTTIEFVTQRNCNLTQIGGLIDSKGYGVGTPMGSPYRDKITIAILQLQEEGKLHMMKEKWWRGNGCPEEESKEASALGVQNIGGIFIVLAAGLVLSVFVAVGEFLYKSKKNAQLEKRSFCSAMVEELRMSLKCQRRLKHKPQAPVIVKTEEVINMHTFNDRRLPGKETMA
Sequence of Glutamate receptor 1 (Rattus norvegicus) (P19490 whole entry): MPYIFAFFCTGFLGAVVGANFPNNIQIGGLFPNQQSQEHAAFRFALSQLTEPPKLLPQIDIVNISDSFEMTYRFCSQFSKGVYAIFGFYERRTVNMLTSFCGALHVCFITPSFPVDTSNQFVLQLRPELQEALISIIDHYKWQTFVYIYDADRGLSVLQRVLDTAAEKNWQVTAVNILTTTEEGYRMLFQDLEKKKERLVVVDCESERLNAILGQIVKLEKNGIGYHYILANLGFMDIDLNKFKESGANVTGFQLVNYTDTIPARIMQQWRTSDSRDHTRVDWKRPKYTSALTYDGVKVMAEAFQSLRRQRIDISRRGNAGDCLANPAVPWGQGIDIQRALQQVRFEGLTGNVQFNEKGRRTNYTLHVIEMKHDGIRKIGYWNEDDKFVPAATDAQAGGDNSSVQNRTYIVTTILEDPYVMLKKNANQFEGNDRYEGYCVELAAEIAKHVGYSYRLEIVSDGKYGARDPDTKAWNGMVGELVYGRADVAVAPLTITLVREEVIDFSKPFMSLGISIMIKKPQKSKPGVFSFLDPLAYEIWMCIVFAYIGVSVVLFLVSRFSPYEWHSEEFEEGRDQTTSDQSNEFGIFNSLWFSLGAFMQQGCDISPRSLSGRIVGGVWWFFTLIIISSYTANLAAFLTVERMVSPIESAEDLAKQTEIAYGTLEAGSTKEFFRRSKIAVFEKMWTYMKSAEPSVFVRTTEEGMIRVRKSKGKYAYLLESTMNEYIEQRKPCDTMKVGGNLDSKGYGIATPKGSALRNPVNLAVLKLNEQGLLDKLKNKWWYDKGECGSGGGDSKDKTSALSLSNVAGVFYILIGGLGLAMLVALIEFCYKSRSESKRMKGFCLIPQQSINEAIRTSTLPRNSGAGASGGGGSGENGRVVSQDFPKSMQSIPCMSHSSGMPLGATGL

Q: `CS(=O)(=O)Nc1ccc(OCC(=O)NCCNc2ccc(Cl)c(Cl)c2)cc1` was tested. Which inhibition [1] did it give?
A: Its inhibition is 90%.

Q: What about the IC50 [2] of the same compound?
A: The IC50 was 58 µM.

Q: And the IC50 [3]?
A: Its IC50 is 107 µM.

Q: What about the inhibition [4] of the same compound?
A: The inhibition was “inactive”.

Q: And the inhibition [5]?
A: Its inhibition is “inactive”.

Q: And the inhibition (Rattus norvegicus [6])?
A: Its inhibition is “inactive”.

Q: What about the inhibition (Rattus norvegicus [7]) of the same compound?
A: Its inhibition is “inactive”.

Q: What about the inhibition [8] of the same compound?
A: The inhibition was “Active”.

Q: What about the IC50 [9] of the same compound?
A: The IC50 was 57 nM.

Q: And the Papp (MDCK)?
A: Its Papp is 1.8 ×10⁻⁶ cm/s.

Q: And the % response [10]?
A: Its % response is 16%.

Q: And the % response [11]?
A: Its % response is 98%.

Q: What about the % response [12] of the same compound?
A: Its % response is 91%.

Q: What about the IC50 [13] of the same compound?
A: The IC50 was 54 nM.

Q: And the Ki [14]?
A: The Ki was 119 nM.
